Experimental data reported in ChEMBL document CHEMBL4819017 (Eur J Med Chem, 2021).

Assays:
HT-29 = test: Growth inhibition of human HT-29 cells harboring mutated p110alpha measured after 72 hrs by Cell titre Glo-luminiscence cell viability assay; type: functional
Procedure, shortened: (§1)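 Cells harvested just before confluency and seeded at 4,000 cells/well, then left 24 h before dosing. Serial dilutions from 10 mM DMSO stocks, final DMSO ≤0.5%, each concentration in duplicate.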

[1] = Inhibition of PI3K/mTOR in human MCF7 cells assessed as reduction of AKT phosphorylation at Thr308 residue measured after 3 hrs by western blot assay; type: cell-based; conditions: MCF7, 3 h
Procedure, shortened: (§2)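 MCF7 cells treated for 3 h across a dose range, washed and lysed with phosphatase and protease inhibitors. Lysates run on 10% SDS-PAGE and blotted, antibodies incubated overnight at 4 °C.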

A549 = test: Growth inhibition of human A549 cells harboring wild type p110alpha and PTEN measured after 72 hrs by Cell titre Glo-luminiscence cell viability assay; type: functional; procedure, shortened: as §1
[2] = Inhibition of PI3K/mTOR in human MCF7 cells assessed as reduction of AKT phosphorylation at Ser473 residue measured after 3 hrs by western blot assay; type: cell-based; conditions: MCF7, 3 h; procedure, shortened: as §2
[3] = molecular target: Phosphatidylinositol 4,5-bisphosphate 3-kinase catalytic subunit gamma isoform (Homo sapiens, UniProt P48736); test: Inhibition of human p110gamma using PIP2 as substrate in presence of ATP measured by HTRF assay
Phosphatidylinositol 4,5-bisphosphate 3-kinase catalytic subunit gamma isoform, sequence (P48736 whole entry, canonical isoform): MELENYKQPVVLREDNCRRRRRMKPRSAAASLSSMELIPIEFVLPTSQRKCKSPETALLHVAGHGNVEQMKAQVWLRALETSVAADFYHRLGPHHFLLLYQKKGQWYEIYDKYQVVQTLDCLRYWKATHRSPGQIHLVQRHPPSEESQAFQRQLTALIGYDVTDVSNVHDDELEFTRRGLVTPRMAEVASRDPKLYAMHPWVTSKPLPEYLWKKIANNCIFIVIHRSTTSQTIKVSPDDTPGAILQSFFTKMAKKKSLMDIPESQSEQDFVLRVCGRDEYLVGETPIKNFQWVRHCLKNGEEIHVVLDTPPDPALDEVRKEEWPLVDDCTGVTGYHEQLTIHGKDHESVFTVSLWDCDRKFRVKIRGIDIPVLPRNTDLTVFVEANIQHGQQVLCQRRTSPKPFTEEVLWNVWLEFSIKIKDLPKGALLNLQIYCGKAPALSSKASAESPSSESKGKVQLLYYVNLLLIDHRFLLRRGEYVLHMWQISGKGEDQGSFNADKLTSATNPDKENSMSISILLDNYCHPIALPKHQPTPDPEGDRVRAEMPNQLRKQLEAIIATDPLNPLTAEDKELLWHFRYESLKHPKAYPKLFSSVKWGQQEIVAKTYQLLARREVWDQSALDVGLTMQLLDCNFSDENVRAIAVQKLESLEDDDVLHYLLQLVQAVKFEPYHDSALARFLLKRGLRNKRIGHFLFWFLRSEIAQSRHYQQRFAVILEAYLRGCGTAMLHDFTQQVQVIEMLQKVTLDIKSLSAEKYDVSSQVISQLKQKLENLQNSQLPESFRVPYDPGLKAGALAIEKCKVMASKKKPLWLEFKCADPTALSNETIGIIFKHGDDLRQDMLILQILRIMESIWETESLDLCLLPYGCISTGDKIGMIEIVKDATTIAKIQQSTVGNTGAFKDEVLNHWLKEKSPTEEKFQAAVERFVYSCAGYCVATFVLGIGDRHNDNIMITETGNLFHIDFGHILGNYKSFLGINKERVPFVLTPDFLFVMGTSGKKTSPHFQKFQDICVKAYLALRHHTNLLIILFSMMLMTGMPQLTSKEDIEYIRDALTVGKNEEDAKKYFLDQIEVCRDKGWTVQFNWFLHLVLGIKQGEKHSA
Procedure, shortened: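 HTRF PI3-kinase assay with PIP2 at 10 µM. Enzyme and ATP levels (ATP at 50× KM): p110α/p85α 100 pM with 200 µM ATP; p110δ/p85α 100 pM with 200 µM ATP; p110β/p85α 500 pM with 250 µM ATP; p110γ 4 nM with 100 µM ATP. Activity normalized to no-compound control, variable-slope sigmoidal fit. Two independent experiments in duplicate.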

[4] = Inhibition of PI3K/mTOR in human MCF7 cells assessed as reduction of S6 phosphorylation at Ser235/236 residue measured after 3 hrs by western blot assay; type: cell-based; conditions: MCF7, 3 h; procedure, shortened: as §2
PC-3 = test: Growth inhibition of human PC-3 cells harboring PTEN inactivation measured after 72 hrs by Cell titre Glo-luminiscence cell viability assay; type: functional; procedure, shortened: as §1
[5] = Inhibition of PI3K/mTOR in human MCF7 cells assessed as reduction of P70S6K phosphorylation at Thr389 residue measured after 3 hrs by western blot assay; type: cell-based; conditions: MCF7, 3 h; procedure, shortened: as §2
NCI-H1975 = test: Growth inhibition of human NCI-H1975 cells harboring mutated p110alpha measured after 72 hrs by Cell titre Glo-luminiscence cell viability assay; type: functional; procedure, shortened: as §1
DU-145 = test: Growth inhibition of human DU-145 cells harboring wild type p110alpha and PTEN measured after 72 hrs by Cell titre Glo-luminiscence cell viability assay; type: functional; procedure, shortened: as §1
[6] = Inhibition of PI3K/mTOR in human U2OS cells assessed as inhibition of AKT1 phosphorylation at Ser473 residue by C-ELISA; type: cell-based
Procedure, shortened: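 U2OS osteosarcoma cells grown in 0.1% FBS and serum-stimulated. Endogenous phospho-AKT1 Ser473 quantified by cell-based ELISA with chemiluminescent substrate. Signal plotted against inhibitor concentration and fitted to a sigmoid dose-response curve.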

- GI50 (HT-29): 19.9 nM
- EC50 [1]: 0.21 nM
- GI50 (A549): 26.6 nM
- EC50 [2]: 0.65 nM
- Ki [3]: 0.51 nM
- EC50 [4]: 0.87 nM
- GI50 (PC-3): 197 nM
- EC50 [5]: 0.68 nM
- GI50 (NCI-H1975): 14.4 nM
- GI50 (DU-145): 16.3 nM
- EC50 [6]: 0.6 nM
Compound: COc1ncc(-c2ccc3nccc(-c4ccnnc4)c3c2)cc1NS(=O)(=O)c1ccc(F)cc1F [OMIPALISIB]
